Reference: paper PMC2834294 (Chemistry & biology, 2010)

Tests used:
TRPML3 [1] = biological target: T1, TRPML3 (Homo sapiens, UniProt Q8TDD5); test: Whole-cell patch-clamp with intracellular application; assay type: cell-based
T1 sequence (Q8TDD5 1-553): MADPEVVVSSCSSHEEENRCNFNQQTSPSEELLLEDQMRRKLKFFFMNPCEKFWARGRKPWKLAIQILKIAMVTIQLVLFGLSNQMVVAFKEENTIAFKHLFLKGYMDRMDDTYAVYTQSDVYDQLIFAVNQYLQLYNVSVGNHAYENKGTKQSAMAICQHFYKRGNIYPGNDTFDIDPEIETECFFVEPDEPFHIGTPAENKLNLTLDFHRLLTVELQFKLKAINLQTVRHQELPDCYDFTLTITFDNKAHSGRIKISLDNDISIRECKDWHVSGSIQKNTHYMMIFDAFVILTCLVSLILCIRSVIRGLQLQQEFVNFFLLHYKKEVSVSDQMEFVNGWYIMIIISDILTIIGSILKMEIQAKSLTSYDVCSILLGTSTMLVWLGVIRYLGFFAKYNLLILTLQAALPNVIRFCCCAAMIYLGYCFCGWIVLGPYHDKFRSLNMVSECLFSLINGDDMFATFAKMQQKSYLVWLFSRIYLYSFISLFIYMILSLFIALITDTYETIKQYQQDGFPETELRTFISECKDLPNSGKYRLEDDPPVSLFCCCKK

[2] = tested on: TRPM2, TRPV2, TRPC3, TRPN1, TRPA1; test: Fura-2 calcium imaging selectivity, HEK293 cells expressing other TRP channels; assay type: cell-based
Outline: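 HEK293 cells were transiently transfected (Genejammer) with expression vectors for each TRP channel and measured 24 h later. Cells on coverslips were loaded with 4 μM fura-2-AM in bath solution (mM: 138 NaCl, 6 KCl, 2 MgCl₂, 2 CaCl₂, 10 HEPES, 5.5 D-glucose, pH 7.4). [Ca²⁺]i increases to 10 µM test compound were imaged on a monochromator-based system.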

[3] = tested on: melanocytes expressing dynamin; test: Calcium imaging, melanocytes transfected with wild type dynamin; assay type: cell-based, human; conditions: 30 µM
Outline: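 Human epidermal melanocytes (medium 254 plus HMGS) were transfected with wild-type dynamin, DynK44A or YFP control. Intracellular Ca2+ was imaged after applying compounds at 30 µM each. Data are mean ± SEM from at least 3 independent experiments of 20–30 cells each.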

[4] = tested on: primary human epidermal melanocytes; test: Calcium imaging in primary human epidermal melanocytes; assay type: cell-based; conditions: concentrations up-to 100 µM; SN-2 at 30 µM and 100 µM
Outline: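 Primary neonatal human epidermal melanocytes were cultured in medium 254 with HMGS at 37 °C and 5% CO2. Intracellular Ca2+ was imaged after applying compounds at 100 µM, with one compound also at 30 µM. Data are mean ± SEM from more than 3 independent experiments of 20–30 cells each.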

TRPML1(NC) = TRPML1(NC) (Homo sapiens, UniProt Q9GZU1); test: Fura-2 calcium imaging, HEK293 cells expressing TRPML1; assay type: cell-based; conditions: 10 µM, plasma membrane-localized TRPML1 variant
TRPML1(NC), sequence (Q9GZU1 17-572 limits assumed): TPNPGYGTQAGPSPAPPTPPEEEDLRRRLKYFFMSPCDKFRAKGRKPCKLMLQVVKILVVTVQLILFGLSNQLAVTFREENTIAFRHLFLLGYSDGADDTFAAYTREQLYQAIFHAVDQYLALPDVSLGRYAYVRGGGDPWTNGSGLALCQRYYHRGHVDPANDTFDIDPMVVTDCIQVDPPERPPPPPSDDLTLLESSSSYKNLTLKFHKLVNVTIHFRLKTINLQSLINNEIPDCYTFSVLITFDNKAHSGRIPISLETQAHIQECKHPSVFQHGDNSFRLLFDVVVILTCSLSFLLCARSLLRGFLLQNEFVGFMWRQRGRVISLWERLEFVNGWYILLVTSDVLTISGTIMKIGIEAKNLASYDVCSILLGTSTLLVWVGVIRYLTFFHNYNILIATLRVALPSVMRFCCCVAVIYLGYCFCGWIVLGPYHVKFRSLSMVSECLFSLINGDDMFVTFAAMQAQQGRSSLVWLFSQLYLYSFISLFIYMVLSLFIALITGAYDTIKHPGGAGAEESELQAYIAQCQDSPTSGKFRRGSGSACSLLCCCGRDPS
Outline: (§1)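 HEK293 cells were transiently transfected (Genejammer) with the human channel construct or YFP control and measured 24 h later. Cells on glass coverslips were loaded with 4 µM fura-2-AM in bath solution (mM: 138 NaCl, 6 KCl, 2 MgCl2, 2 CaCl2, 10 HEPES, 5.5 D-glucose; pH 7.4). Compounds were applied at 10 µM and the F340/F380 ratio recorded. Values are mean ± SEM, n≥3.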

TRPML3 [5] = biological target: T1, TRPML3; test: Fura-2 calcium imaging, HEK293 cells transiently expressing TRPML3; assay type: cell-based
Outline: as §1

TRPML3 [6] = biological target: T1, TRPML3; assay type: cell-based; conditions: HEK293, read-out: Max % Activation (TRPML3)
Outline: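 HEK293 lines stably expressed YFP-fused human TRPML3 or zebrafish TRPN1 (G418 0.8 mg/ml, twice subcloned) and were plated at 1,500 cells/well for 23 h at 37 °C. After Fluo-8 loading (1 h 37 °C, 30 min RT), a 5 s basal read and 120 s post-addition read were taken. Max/basal ratios were normalized to DMSO and carbachol (87 µM).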

Cc1cc(C)c(C2=NOC3C4CCC(C4)C23)c(C)c1 (stereo not drawn) [SN-2, 5-mesityl-3-oxa-4-azatricyclo[5.2.1.0∼2,6∼]dec-4-ene]
cell membrane permeability (TRPML3 [1]; inferred from intracellular infusion experiment): not cell permeant
response to intracellular application (infusion) (TRPML3 [1]; whole-cell, −80 mV): did not elicit a response when infused into the cells
activation of other TRP channels tested [2]: did not show any activity on other TRP channels
response in melanocytes expressing wild type dynamin [3]: reduction of the response
[Ca2+]i response in primary human epidermal melanocytes [4]: elicited a stronger response
activation of mutant TRPML1(NC) isoform (TRPML1(NC)): did not show any activity
⊗F340/F380 (TRPML3) (TRPML3 [5]; 10 µM compound, mean ±SEM (n≥3)): 1.08 ±0.05
kinetics of intracellular calcium increase (TRPML3 [5]; TRPML3-transfected HEK293 cells): much more rapid increase than the other compounds
Emax (TRPML3 [6]): 149 ± 11%
